Shown are actives, neighbours in structure and some others; about 1.5% of the full set was active somewhere.
EBI2 antag – blocks human EBI2 receptor beta-arrestin signaling; inhibition, % at 5 µM; actives 0.81% (n = 360,000); EBI2 beta-arrestin recruitment, luminescence, 7a,25-OHC stimulated; P32249; in the data active means inhibition above about 38%;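 further: enzyme fragment complementation signal reports receptor beta-arrestin coupling in cells; 0% = agonist plus DMSO wells and 100% = wells without agonist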
Target sequence (P32249 whole entry, looked up, the tested form may be a part): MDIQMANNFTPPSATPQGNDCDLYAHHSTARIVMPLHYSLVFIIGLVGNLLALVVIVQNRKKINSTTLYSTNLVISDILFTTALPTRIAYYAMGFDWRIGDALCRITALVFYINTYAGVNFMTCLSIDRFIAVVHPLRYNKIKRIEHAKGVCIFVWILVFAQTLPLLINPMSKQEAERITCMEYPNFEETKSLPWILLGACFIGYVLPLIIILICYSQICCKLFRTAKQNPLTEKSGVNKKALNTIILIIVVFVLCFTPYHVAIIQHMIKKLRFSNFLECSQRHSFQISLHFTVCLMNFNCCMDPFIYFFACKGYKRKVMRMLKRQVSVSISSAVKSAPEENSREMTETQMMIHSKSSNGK
APJ ag – activates the human apelin receptor APJ | CHO-K1 APJ PathHunter beta-arrestin, luminescence; 0% DMSO wells, 100% apelin | activation, % at 20 µM | actives 0.11% (n = 330,000);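 active means activation more than six SD over the plate average, tested at 20 µM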;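 further: 0% = DMSO alone and 100% = apelin-13 at 10 nM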
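Assay system: engineered CHO-K1 APJ arrestin reporter cells; Amount: 1000 CHO-K1 reporter cells seeded per well; Dosing: one dose, 20 µM compound, 1% DMSO; Times: compound stimulation 90 min at 25 °C, detection 60 min; Measured by: luminescent beta-gal fragment complementation, chemiluminescent substrate; Read-out: APJ–arrestin association signal; Controls: DMSO vs Apelin-13 10 nM.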
CXCR6 block – blocks human CXCR6 beta-arrestin recruitment | O00574 | CHO-K1 PathHunter CXCR6 beta-arrestin, luminescence | inhibition, % at 20 µM | actives 0.36% (n = 360,000) | AID 602244; in the data active means inhibition above about 34%, passing the limit was not always enough;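 further: antagonist mode with CXCL16 agonist at 10 nM final; 0% = 10 nM CXCL16 with DMSO and 100% = unstimulated wells without agonist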
APJ antagonist – antagonists of human APJ apelin receptor; CHO-K1 APJ beta-arrestin complementation, luminescence; actives 0.32% (n = 330,000); inhibition, % at 20 µM; P35414;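 active means inhibition above about 40% at 20 µM, limit read from the data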;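 further: cells challenged with 10 nM apelin-13 agonist together with compound; plate controls were apelin-13 plus DMSO wells for no effect and DMSO wells lacking apelin-13 for full effect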
CCR6 antagonist – antagonists of human CCR6 receptor; P51684; CHO-K1 CCR6 PathHunter beta-arrestin, luminescence, CCL20-stimulated; inhibition, % at 20 µM; actives 0.49% (n = 340,000); AID 493098;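 active means compounds whose inhibition of the agonist-driven luminescence signal at 20 µM reaches about 50%, limit read from the data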;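 further: cells stimulated with CCL20 at 14 nM final; plate controls were DMSO with CCL20 for no effect and DMSO without agonist for full effect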
EBI2 antag conf – EBI2 (human) antagonism, single concentration confirmation; shares compounds with EBI2 antag; EBI2 beta-arrestin luminescence, 7a,25-OHC antagonism; inhibition, % at 5 µM; actives 29% (n = 2,400); AID 651997;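 active means inhibition of at least 50%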
EBI2 agonist – activates EBI2, counter-screen for EBI2 antagonists. EBI2-expressing cells, agonist mode, luminescence, 60 min; 0% vehicle, 100% 7α,25-dihydroxycholesterol control. 2,400 tested, under 10 active. shares compounds with EBI2 antag. activation, % at 5 µM;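 active means activation of at least 50%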
bGal cs – counter-screen for EBI2 antagonists: E. coli beta-galactosidase inhibition. shares compounds with EBI2 antag. purified beta-galactosidase, luminescent Galacton Star, 15 min. inhibition, % at 5 µM. actives 1% (n = 2,400);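 active means replicate-average signal at least 3 plate SD below neutral wells, shown as high inhibition, flagging enzyme-inhibiting false positives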;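 further: 0% = DMSO wells with enzyme and 100% = wells lacking enzyme; higher means stronger loss of beta-gal luminescence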
* = called active by the depositor; . = no result given; ! = a repeat was not active.

SMILES | EBI2 antag | APJ ag | CXCR6 block | APJ antagonist | CCR6 antagonist | EBI2 antag conf | EBI2 agonist | bGal cs
CCOc1ccc(/C=C2/SC(=S)N(C(C(=O)O)c3ccccc3)C2=O)cc1OCC (stereo not drawn) | -7.0 | . | 25.0 | . | 29.9 | . | . | .
COc1ccc(-c2nc(N)nc(C)c2-c2ccc(Cl)cc2)c(O)c1 | 79.7* | -0.8 | 1.0 | 17.1 | 1.8 | 62.0* | 1.4 | 2.2
O=C(NCc1ccccc1)c1cc(=O)nc2sc(-c3ccccc3)nn12 | 43.7* | . | 0.3 | . | 12.8 | 26.3 | -1.1 | -8.7
CCOC(=O)N1CCN(C(=O)/C=C/c2ccc(C(C)(C)C)cc2)CC1 | 61.6* | -1.4 | -3.5 | -9.3 | 10.5 | 53.2* | 0.7 | 7.8
COC(=O)c1ccc(N2CCC(c3cc(-c4ccc(OC)cc4)n[nH]3)CC2)c([N+](=O)[O-])c1 | 49.5* | -2.9 | 10.3 | 4.9 | 25.8 | 6.2 | -0.2 | 6.0
Cc1ccc(CNC(=O)C2CCC(CNS(=O)(=O)c3cccc4cccnc34)CC2)cc1 (stereo not drawn) | 50.3* | -3.0 | 0.5 | -28.4 | 11.7 | 38.9 | -0.8 | -10.3
CCCCCCSc1ccc(-c2nc3ccc(C)cn3c2NCc2ccccc2)cc1 | 53.2* | -6.7 | -0.3 | 2.7 | 2.8 | 54.4*! | 0.9 | 2.4
O=[N+]([O-])c1cccc(C=NNc2ccccc2)c1 | -1.6 | . | 5.5 | . | 25.2 | . | . | .
c1ccc(-c2csc(Nc3ccc4c(c3)OCO4)n2)cc1 | 44.5* | . | -5.1 | . | . | 46.9 | 0.9 | 6.4
Cc1ccc(/C=C2\CCC(C3CCCC3)C2=O)cc1 (stereo not drawn) | 3.3 | -1.1 | -4.4 | -11.4 | 13.5 | . | . | .
O=C1C=C(c2cc(C(F)(F)F)cc(C(F)(F)F)c2)C[C@@H](c2ccc(Cl)cc2)C1 | 59.9* | -0.6 | 6.1 | 11.4 | 5.1 | 36.6 | -1.1 | -14.5
O=C(CSc1n[nH]c(=O)n1C1CC1)Nc1ccccc1 | 12.8 | 2.3 | -3.5 | 6.1 | -9.2 | . | . | .
Nc1ccc(Nc2ccncc2)cc1 | -1.5 | . | 4.3 | . | . | . | . | .
COC(=O)C1CCN(C(=O)COC(=O)c2ccc(=O)n(Cc3ccccc3)n2)CC1 | 1.3 | 2.9 | -12.0 | -46.3 | 13.3 | . | . | .
COc1cccc(COc2ccccc2C2Nc3ccc(Br)cc3C(=O)N2NC(=O)c2ccncc2)c1 (stereo not drawn) | 8.3 | -3.0 | -3.0 | 14.8 | -4.4 | . | . | .
C[C@H](CO)N1C[C@H](C)[C@@H](CN(C)C(=O)Nc2ccc3c(c2)OCO3)Oc2c(NC(=O)Nc3ccc4c(c3)OCO4)cccc2C1=O | -15.7 | 0.2 | -6.2 | -1.1 | -6.0 | . | . | .
C=C1[C@@H](OC(C)=O)C=C[C@@]2(C)C=CC(=O)[C@@](C)(OC(C)=O)[C@@H]2[C@@H](OC(C)=O)[C@]2(O)[C@@H](C)C(=O)O[C@H]2[C@H]1Cl | -9.9 | . | 1.0 | . | . | . | . | .
COc1ccc(C2CC(c3cccs3)=NN2C(=O)CSc2nc(=O)n3ccc(C)cc3n2)cc1 (stereo not drawn) | 2.7 | 1.7 | 10.7 | 15.7 | 5.7 | . | . | .
COCCNC(=O)C1(C)CCN(C(=O)COc2ccc(Cl)cc2Cl)C1 (stereo not drawn) | 2.4 | . | 1.7 | . | . | . | . | .
COc1ccc(/C=N/NC(=O)Nc2cccc3nsnc23)c(OC)c1 | 52.6* | 1.3 | -6.2 | -1.3 | -2.1 | 27.8 | 0.5 | 5.4
O=C(/C=C/c1ccc2c(c1)OCO2)N1CCN(c2ccc(Cl)cc2)CC1 | 47.5* | 2.6 | -2.1 | 1.4 | -11.9 | 28.6 | 1.8 | 5.5
COc1ccc(N2CCN(C(=O)COc3ccc(Cl)cc3Cl)CC2)cc1 | 51.3* | -3.5 | -8.8 | 20.7 | 2.7 | 21.4 | -1.8 | -9.7
C=CCOCCN(CC)CC | -7.1 | . | 3.6 | . | 0.8 | . | . | .
Cc1ccc(NC(=O)c2ccc(CSc3ccccn3)cc2)cc1 | 45.6* | -5.0 | -0.4 | -2.8 | 2.0 | 30.5 | -0.7 | -13.5
CCOC(=O)/C(C#N)=N/Nc1c(C)n(C)n(-c2ccccc2)c1=O | 7.9 | -1.3 | 11.1 | 12.8 | 17.2 | . | . | .
Cc1cc(OCC(=O)N(C)Cc2ccccc2)ccc1Cl | 83.3* | -2.0 | 3.4 | 2.5 | 20.0 | 72.2* | 0.7 | 6.2

Assay outcomes as filed in PubChem.
